# Screening data: PubChem, several laboratories
# The list is not random: actives were taken first. Their share in the collection is about 4%.
# Mdm2 ligase inh: Mdm2 E3 ligase (human) inhibition; Q00987; cell-based MDM2 ubiquitination luciferase reporter, 2 h; 0 = plate control, 100 = twice control, blank-subtracted; signal enhancement, % at 5 µM; hit rate 0.11% among 210,000; AID 1230;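 active = signal enhancement of 30% or more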;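 also: luminescence tracks abundance of the self-degrading MDM2-luciferase fusion protein; higher signal means inhibition of MDM2 E3 ligase activity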
# Target sequence (Q00987 whole entry, looked up, the tested form may be a part): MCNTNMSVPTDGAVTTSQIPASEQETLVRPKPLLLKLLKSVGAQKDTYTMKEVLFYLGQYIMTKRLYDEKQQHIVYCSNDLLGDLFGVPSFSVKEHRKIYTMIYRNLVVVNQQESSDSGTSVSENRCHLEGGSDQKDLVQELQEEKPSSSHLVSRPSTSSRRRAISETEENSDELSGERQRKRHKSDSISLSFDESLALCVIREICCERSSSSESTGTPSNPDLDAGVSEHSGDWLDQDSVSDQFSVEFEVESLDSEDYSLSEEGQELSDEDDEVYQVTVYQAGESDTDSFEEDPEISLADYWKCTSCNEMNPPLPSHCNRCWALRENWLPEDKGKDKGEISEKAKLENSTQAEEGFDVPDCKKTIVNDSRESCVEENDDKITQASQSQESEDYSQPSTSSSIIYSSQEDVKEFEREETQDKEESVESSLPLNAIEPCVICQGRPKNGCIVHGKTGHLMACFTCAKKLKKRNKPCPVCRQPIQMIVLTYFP
#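 system = mammalian cells stably expressing self-ubiquitinating, self-degrading MDM2 E3–luciferase fusion | quantity = 2000 cells per well seeded | incubation = 4 h cell settling then 2 h compound exposure, 37 °C | signal = SteadyLite luminescence, 15 min reagent step | benchmarks = plate control and blank wells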
# Insulin prom inh: TRM-6 insulin promoter activity inhibition; TRM-6 cells, insulin promoter-eGFP reporter, imaging; reporter expression induced with tamoxifen; inhibition, % at 2 µM; hit rate 0.9% among 130,000; AID 1273;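 active = inhibition above the mean plus 3 SD, with well images judged a real hit on visual review, cut at about 60% in these data, passing the limit was not always enough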
# BB579 growth dn: yeast BB579 growth reduction in restrictive medium | hit rate 0.51% among 140,000 | S. cerevisiae BB579 growth, OD615, 48 h | inhibition, % at 10 µM;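 active = inhibition above a set limit, 3 SD over the mean compound inhibition, cut at about 44% in these data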
#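 Test system: Saccharomyces cerevisiae DeaD strain BB579, replicative lifespan model yeast | Buffer or medium: Restrictive CSMM-D medium | Doses: One dose, 10 µM compound with 0.25% DMSO | Incubation: 48 h exposure, 30 °C | Detection: Culture absorbance at 615 nm | Control set: Amphotericin B at 10 µg/mL as positive control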
# RAM inhibit: blocks the yeast RAM network; S. cerevisiae dse1pr::URA3 reporter, 5-FOA growth OD615, 2 d; analog-sensitive cbk1-as2 kinase mutant strain; inhibition, % at 50 µM; hit rate 1.8% among 190,000; AID 868;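 active = inhibition above a set limit, 3 SD over mean compound inhibition, cut at about 8.4% in these data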;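 also: 0% = DMSO-only wells with no growth and 100% = 10 µM 1-NA-PP1 full growth; inhibition rescues growth on 5-FOA so higher OD means more RAM inhibition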
# Measles CPE: protection of cells from measles virus; protection (pct of control), % at 4 µM; Measles virus-infected cells, CPE protection, absorbance; hit rate 1.5% among 140,000; in the data active = protection mostly above about 24%, no sharp cut-off; inactive = mostly below about 26%
# Yeast life ext: yeast lifespan extension; S. cerevisiae growth with nicotinamide, OD615; deaD strain in restrictive glucose medium; inhibition of the nicotinamide effect, % at 10 µM; hit rate 0.68% among 130,000; AID 775;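 active = inhibition above a set limit, placed 3 SD over the median of all compounds, cut at about 26% in these data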;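 also: 0% = nicotinamide-treated wells and 100% = cells grown without nicotinamide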
#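 assay system = DeaD-strain S. cerevisiae | measured by = absorbance at 615 nm | probe or stimulus = nicotinamide 1.5 mM | buffer or medium = CSMM-D glucose medium, restrictive | times = 48 h at 30 °C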
# The depositor's hits bear a star; · = not tested or not shown.
SMILES,Mdm2 ligase inh,Insulin prom inh,BB579 growth dn,RAM inhibit,Measles CPE,Yeast life ext
Cc1cccc(Nc2nc(-c3ccccn3)cs2)n1,-40,-23,100*,-1,2,-25
Cc1c(Cl)cccc1NC(=S)NC1CCN(C(C)C)CC1,-9,·,·,-1,·,·
NC(=O)c1cc(C(=O)c2ccc(Cl)cc2Cl)c[nH]1,-8,·,·,-1,·,·
COc1ccc(CCN(Cc2cc3cc(C)cc(C)c3nc2Cl)C(=O)C2CC2)cc1,-7,·,-4,11*,11,-5
CC(C)CNC(=O)COc1ccc(Sc2ccc(OCC(=O)NCC(C)C)cc2)cc1,·,-16,-9,5,13,0
O=C(c1cc(COc2c(F)cccc2F)on1)N1CCC(c2ccccc2F)C1 (stereo not given),15,·,·,6,·,·
CCC(C)/C(C)=N/NC(=O)c1ccc(COc2ccc(Cl)c(C)c2)cc1 (stereo not given),-5,0,97*,0,13,-8
O=C(Nc1ccc(C(=O)Oc2ccccc2)c(O)c1)c1ccccc1,-15,0,·,1,·,·
O=C(CSc1nnc(SCc2cccc3ccccc23)s1)Nc1ccc(C(=O)O)cc1,-21,-21,·,4,·,·
Cc1cc(/C=C2/NC(=O)N(Cc3ccccc3F)C2=O)c(C)n1C,4,17,-55,1,15,27*
Cc1noc(C)c1COc1ccc(C(=O)OCC(N)=O)cc1,-7,·,·,2,·,·
CC(C)=C1C(=O)NN(c2ccc(C)c(Cl)c2)C1=O,·,17,-23,3,7,45*
COc1cc(-c2csc(N3CCOCC3)n2)cc(OC)c1OC,-12,10,-79,2,56*,-11
COc1ccc(Nc2nc(N3CCCC3)c3ccccc3n2)cc1,8,7,0,0,63*,-5
CN(c1ccccc1C(=O)N1CCN(c2ccccc2)CC1)S(C)(=O)=O,4,33,-15,1,20,·
COc1ccc(C2=CSC3=C(C(=O)c4cccc(S(=O)(=O)N(C)C)c4)CCN23)cc1,16,-21,-17,1,16,5
O=C(Nc1ccc([N+](=O)[O-])cn1)C1CC2CCC1C2 (stereo not given),-9,69*,-18,1,2,5
CC(C)[C@H](NC(=O)NC1CCCc2ccccc21)C(=O)O (stereo not given in full),7,·,-12,3,20*,-7
COc1cc(O)oc1C=Nc1ccc(C(F)(F)F)cc1,-13,33,-10,1,3,-29
COC(=O)CCSC(=S)N1CCOCC1,-16,·,·,·,·,·
O=C(CN1CCCCC1)NC(=O)NCc1ccccc1,38*,-3,-36,1,13,6
O=C(NCC1CCCO1)c1c(O)c2ccccc2[nH]c1=O (stereo not given),-10,-14,-18,2,5,57*
CCc1nc2oc3cc(OC)ccc3c(=O)c2c(=O)n1Cc1ccco1,-7,10,-13,0,23,13
CCCCOc1ccc(C(C)NC(=O)C2CCCN(S(=O)(=O)CC)C2)cc1 (stereo not given),-6,-85,19,2,38*,-3
OCCC1CN(Cc2cccc(-n3cccn3)c2)CCN1Cc1ccccc1 (stereo not given),-8,·,·,0,·,·
SMILES,Mdm2 ligase inh,Insulin prom inh,BB579 growth dn,RAM inhibit,Measles CPE,Yeast life ext
COc1ccc(/C=C/C(=O)NCCc2ccc(S(N)(=O)=O)cc2)cc1,-6,-8,-18,2,56*,0
CCOC(=O)N1CCN(C(=O)CCCn2c(=S)[nH]c3ccsc3c2=O)CC1,-12,29,·,2,·,·
COCCCn1c(=O)/c(=C\c2ccccc2OC(F)F)s/c1=C(/C#N)C(=O)N1CCOCC1,-5,·,·,9.1*,·,·
CSc1ncccc1C(=O)Nc1nc2ccc(Oc3ccccc3)cc2s1,-2,·,-17,1,18,-7
COc1ccc(CN2C(=O)/C(=C/c3ccc(-c4ccc(Cl)c(C(=O)O)c4)o3)SC2=S)cc1,-8,0,·,6,·,·
O=C1CC(SC2=NCCS2)C(=O)N1c1cccc(Cl)c1Cl (stereo not given),-1,-20,·,0,·,·
Cc1cc(C(=O)Nc2ccc3c(c2)OCCO3)c(C)o1,-28,-34,-36,0,5,-25
Cc1ccc(-c2nnc3n2CCCCC3)cc1,23,23,-24,3,29*,1
CC(C)c1nnc(SCC(=O)N2CCc3ccccc32)n1C,-11,58,-42,1,29*,·
CN(Cc1cn(C)nc1-c1ccccc1F)CC1CCCCO1 (stereo not given),-7,·,·,0,·,·
CC(C)(C)NS(=O)(=O)c1ccc(NS(C)(=O)=O)cc1,-13,·,-8,2,45*,-8
CCC(C)Oc1nc2ccccc2nc1NS(=O)(=O)c1ccccc1 (stereo not given),-15,40,-39,3,7,26*
Cc1scc(C(=O)N/N=C/c2ccc(Cl)s2)c1C,-6,·,-51,0,9,-5
CC(c1ccccc1)N(CCC(c1ccccc1)C1CCOC(C)(C)C1)C(=O)c1ccco1 (stereo not given),-5,·,-10,6,22,13
CC(=O)CCN1CCOCC1,-11,39,19,-1,94*,-10
CCCOc1ccc(N2C(=O)C3ON(c4ccccc4)C(CCC)C3C2=O)cc1 (stereo not given),-14,-19,-22,2,25*,-7
CC(C)N(Cc1nc(-c2ccccc2)no1)C(=O)CN(C)S(=O)(=O)c1ccccc1,-8,-7,-37,8.7*,16,-8
CN(C)c1nc(N)nc(CSc2nc3c(c(=O)n(C)c(=O)n3C)n2Cc2ccccc2F)n1,-14,21,·,1,·,·
CCOC(=O)C1=C(C)N(c2ccc(C)c(C)c2)C(=O)/C1=C\c1ccco1,-15,38,-19,11*,7,-10
CC(C)c1nc2cc3ccccc3cc2[nH]1,-32,86*,-61,2,14,-11
CCCCN(C)C1=Nc2cccc3cccc1c23,-5,75*,-40,0,12,-1
CC(C)(CO)NC(=S)NCc1ccco1,-16,·,·,·,·,·
COC(=O)c1ccc(/C(O)=C(\C#N)c2nc3ccccc3s2)cc1,-10,·,-4,0,1,31*
O=C(COc1ccccc1)N1CCN=C1SCc1ccc(F)cc1,-2,·,·,·,·,·
Cc1ccc(NC2=C(Cl)C(=O)OC2OC(=O)c2ccc(C)cc2)cc1 (stereo not given),-10,·,·,9.9*,·,·
O=C(CSc1c2c(nc3cc(Cl)ccc13)CCCC2)NCc1ccco1,-15,64,0,2,29,-9
O/N=C/c1ccc(OCc2ccccc2)c(Br)c1,-11,-5,45*,-1,42*,-11
CC1=Nn2c(nnc2-c2n[nH]c3c2CCC3)SC1,1,·,-63,0,32,4
CCCCC(CC)C(=O)NCC(C)NC(=O)C(CC)CCCC (stereo not given),-5,-66,-17,2,5,6
